Assay results of several laboratories.
Compare with care: the assays were run in different laboratories.
MMP7: Matrilysin (MMP7, Homo sapiens, UniProt P09237)
PIP5K1C: Phosphatidylinositol 4-phosphate 5-kinase type-1 gamma (PIP5K1C, Homo sapiens, UniProt O60331)

Compound	target	assay	test system	setting	endpoint	result
C#Cc1n[nH]c2c(-c3cn(C(C)c4ccccn4)c(=O)[nH]c3=O)cc(F)cc12 (centres unmarked)	Mitogen-activated protein kinase kinase kinase kinase 3 (MAP4K3, Homo sapiens, UniProt Q8IVH8)	enzyme activity, inhibitor	–	1 µM	inhibition	9.1%
CNC(=O)[C@H](Cc1ccccc1)NC(=O)[C@H](CC(C)C)[C@H](CSc1cccs1)C(=O)NO	MMP7	enzyme activity, inhibitor	–	1 nM	inhibition	31%
Nc1ncc(-c2nc(N3CCOCC3)nc(N3CCOCC3)n2)c(C(F)F)n1	PIP5K1C	binding, competition with immobilised ligand	–	10 µM	remaining binding	100%
COc1ncccc1-c1cnn2ccc(N3CCN(C(=O)OC(C)C)CC3)nc12	Serine/threonine-protein kinase/endoribonuclease IRE1 (ERN1, Homo sapiens, UniProt O75460)	binding, competition with immobilised ligand	–	1 µM	remaining binding	67%
CCN1CCN(Cc2ccc(NC(=O)c3ccc(C)c(Oc4ccnc5[nH]ccc45)c3)cc2C(F)(F)F)CC1	Serine/threonine-protein kinase 32C (STK32C, Homo sapiens, UniProt Q86UX6)	target engagement in cells, inhibitor, chemoproteomics	Huh-7	1 µM	inhibition	-13.4%
CN(C)C(=O)COC(=O)Cc1ccc(OC(=O)c2ccc(NC(=N)N)cc2)cc1	MMP7	enzyme activity, inhibitor	–	10 µM	inhibition	2%
Cc1nn(C)cc1-c1nc2c(N3CCN(Cc4ccc(Cl)cc4)CC3)c(Cl)cnc2[nH]1	PIP5K1C	binding, competition with immobilised ligand	–	1 µM	remaining binding	84%
Cc1ccc(-c2cnnc(N3CCC(c4cccc(Cl)c4)C3)n2)o1 (centres unmarked)	Inorganic pyrophosphatase (Mycobacterium tuberculosis, UniProt P9WI55)	enzyme activity, inhibitor	–	100 µM	inhibition	45%
